Measured values from ChEMBL document CHEMBL1157704, “Potent activity against K562 cells by polyamide-seco-CBI conjugates targeting histone H4 genes” (Bioorg Med Chem, 2010).

Assays:
Assay type in all cases: functional
K562 [1] = assay: Effect on HIST2H2A gene expression in human K562 cells assessed as change in mRNA transcript expression at 10 nM after 48 hrs by DNA microarray analysis relative to control
Method in brief: (§1)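 K562 CML cells (b3a2 Bcr-Abl) in standard ATCC-recommended culture, exposed once to 10 nM conjugate and harvested at 48 h. Untreated controls were also collected at 48 h. Transcripts were profiled on Human Gene 1.0 ST whole-genome oligonucleotide arrays, and each treated level was expressed relative to the untreated control, with a cutoff of at least twofold change.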

K562 [2] = assay: Effect on HIST1H4J gene expression in human K562 cells assessed as down-regulation of mRNA transcript expression at 10 nM after 48 hrs by DNA microarray analysis relative to control; method in brief: as §1
K562 [3] = assay: Effect on HIST1H4C gene expression in human K562 cells assessed as down-regulation of mRNA transcript expression at 10 nM after 48 hrs by DNA microarray analysis relative to control
Method in brief: (§2)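 Transcripts were profiled on Affymetrix GeneChip Human Gene 1.0 ST arrays in K562 cells treated at 10 nM. Treated cells were collected at 6, 12, 24 and 48 h; untreated controls were collected at 48 h. Transcripts changed at least twofold versus control were scored.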

K562 [4] = assay: Effect on RNU5F gene expression in human K562 cells assessed as change in mRNA transcript expression at 10 nM after 48 hrs by DNA microarray analysis relative to control; method in brief: as §1
K562 [5] = assay: Effect on HIST1H2BL gene expression in human K562 cells assessed as change in mRNA transcript expression at 10 nM after 48 hrs by DNA microarray analysis relative to control; method in brief: as §2
K562 [6] = assay: Effect on HIST1H2BH gene expression in human K562 cells assessed as change in mRNA transcript expression at 10 nM after 48 hrs by DNA microarray analysis relative to control; method in brief: as §2

CC(=O)Nc1cn(C)c(C(=O)Nc2cn(C)c(C(=O)NCCC(=O)Nc3cn(C)c(C(=O)NCCCC(=O)Nc4cc(C(=O)Nc5cn(C)c(C(=O)Nc6ccc7[nH]c(C(=O)N8CC(CCl)c9c8cc(O)c8ccccc98)cc7c6)n5)n(C)c4)n3)n2)n1 (stereo unspecified)
fold change (FC) (K562 [1]): >=2 | fold change (FC) (K562 [2]): 2.61 | fold change (FC) (K562 [3]): 2.86 | fold change (FC) (K562 [4]): >=2 | fold change (FC) (K562 [5]): >=2 | fold change (FC) (K562 [6]): >=2
